Measured values gathered from unrelated publications.
Each line is one published result; the experiments were not run side by side.
Target: RAC-beta serine/threonine-protein kinase (AKT2, Homo sapiens, UniProt P31751)

SMILES | observed | mode | method | concentration | endpoint | value
CNC(=O)Nc1ccc2c(c1)CC[C@@]21OC(=O)N(CC(=O)N(Cc2ccc(F)cc2)[C@@H](C)C(F)(F)F)C1=O | cell-free assay | – | competition with immobilised ligand | 1 µM | remaining binding | 80%
Cc1ccc(C(=O)NCc2ccsc2)cc1C#Cc1cn(C(C)C)c2ncnc(N)c12 | enzyme activity | inhibitor | – | 1 µM | activity vs control | 99%
CC(=O)N1CCC(c2ccc(C(=O)NC3=NCCN3)cc2C(F)(F)F)CC1 | cell-free assay | – | competition with immobilised ligand | 1 µM | remaining binding | 91%
COc1cc(Nc2cnc(C#N)c(O[C@H](C)CN(C)C)n2)ncc1-c1cnn(C)c1 | enzyme activity | inhibitor | radiometric | 10 µM | remaining activity | 67%
CC(C)(C)c1nc2c(s1)c1nc(N)ncc1c1ccc(NS(=O)(=O)c3c(F)cccc3F)c(F)c12 | enzyme activity | inhibitor | radiometric | 1 µM | remaining activity | 114%
COc1cc(F)ccc1-c1ncnc(Nc2cccc(C[S@](C)(=N)=O)c2)n1 | enzyme activity | inhibitor | – | 10 µM | activity vs control | 112%
Cc1nccc(COC(=O)N2C[C@@H]3[C@@H](CNC(=O)c4ccc5[nH]nnc5c4)[C@@H]3C2)n1 | cell-free assay | – | competition with immobilised ligand | 1 µM | remaining binding | 98%
COc1cc(Cl)c(C(=O)N[C@@H](CN[C@H]2CC[C@@H](N)CC2)Cc2ccc(C#N)cc2)cc1-c1ccc(CN[C@H](C)c2ccc(C)cc2)o1 | enzyme activity | inhibitor | – | 1 µM | remaining activity | 65%
Cc1ccc(NC(=O)c2ccc(C)c(C(F)(F)F)c2)cc1C#Cc1nn(C2CCC(O)CC2)c2ncnc(N)c12 (stereo not drawn) | cell-free assay | – | – | 10 µM | remaining signal | 127%
COc1cc2ncnc(Nc3ccc(Oc4ccccc4)c(C)c3C)c2cc1OC | enzyme activity | inhibitor | – | 1 µM | inhibition | 1%
CCN(CC)c1ccc(C2=NNC(=O)CC2C)cc1[N+](=O)[O-] (stereo not drawn) | enzyme activity | inhibitor | – | 10 µM | remaining activity | 101%
Nc1nc(Nc2ccc(S(N)(=O)=O)cc2)nn1C(=O)c1c(F)cccc1F | cell-free assay | – | – | 0.5 µM | remaining signal | 107%
CNC(=O)c1ccc(Nc2ncc(C(F)(F)F)c(NCc3nccnc3N(C)S(C)(=O)=O)n2)cc1 | cell-free assay | – | competition with immobilised ligand | 0.1 µM | remaining binding | 77%
FC(F)c1nc2ccccc2n1-c1nc(N2CCOCC2)nc(N2CCOCC2)n1 | enzyme activity | inhibitor | – | 10 µM | remaining activity | 84%
CN1CC(Oc2cnc(C#N)cc2-c2ccn3nc(NC(=O)C4CC4)cc3c2)C1 | enzyme activity | inhibitor | – | 1 µM | inhibition | -3%
CC/C(=N\NC(=O)NCc1cccc(O)c1)c1ccc(O)c(C)c1O | enzyme activity | inhibitor | – | 0.1 µM | inhibition | 0.2%
Cc1cnc(NC2CCOCC2)nc1-n1cnc(C(=O)NC(CN)c2cc(F)cc(Cl)c2)c1 (stereo not drawn) | enzyme activity | inhibitor | radiometric | 1 µM | remaining activity | 92%
O=S(=O)(NC1CCC(c2cc(F)ccc2F)(S(=O)(=O)c2ccc(Cl)cc2)CC1)C(F)(F)F (stereo not drawn) | cell-free assay | – | competition with immobilised ligand | 1 µM | remaining binding | 99%
CC(C)(C)C(=O)c1sc(NC2CCCCC2)nc1N | enzyme activity | inhibitor | – | 10 µM | remaining activity | 83%
c1ccc(N2CCN(Cc3nc4ccccc4[nH]3)CC2)nc1 | binding | – | competition with immobilised ligand | 1 µM | remaining binding | 100%
CCCS(=O)(=O)Nc1ccc(F)c(C(=O)c2c[nH]c3ncc(-c4ccc(Cl)cc4)cc23)c1F | enzyme activity | inhibitor | – | 1 µM | inhibition | < 10%
CCCOc1ccc(OC)c(F)c1C(=O)c1ccc(C(=O)N[C@@H]2CNC[C@H]2NC(=O)c2ccc3[nH]ncc3c2)cc1 | enzyme activity | inhibitor | – | 10 µM | remaining activity | 49%
O=C1NC(=O)c2cc(Nc3ccc(F)cc3)c(Nc3ccc(F)cc3)cc21 | cell-free assay | – | – | 0.5 µM | remaining signal | 95.1%
O=C(NCc1ncc(C(F)(F)F)cc1Cl)c1ccc2c(c1)C1(CCS(=O)(=O)CC1)[C@H](C1CC1)N2S(=O)(=O)c1ccc(F)cc1 | cell-free assay | – | competition with immobilised ligand | 1 µM | remaining binding | 100%
O=C(Nc1cnn(-c2csc(C(=O)NC3COC3)c2)c1)Nc1c(F)cccc1Cl | enzyme activity | inhibitor | – | 5 µM | remaining activity | 104%
Cn1c(=O)n(-c2ccc(C(C)(C)C#N)cc2)c2c3cc(-c4cnc5ccccc5c4)ccc3ncc21 | enzyme activity | inhibitor | – | 10 µM | remaining activity | 106%
O=S(=O)(NCCNC/C=C/c1ccc(Br)cc1)c1cccc2cnccc12 | cell-free assay | – | – | 0.5 µM | remaining signal | 75.4%
O=C(N[C@H]1CCCCC/C=C\C2C[C@@]2(C(=O)O)NC(=O)[C@@H]2C[C@@H](Oc3ccncc3)CN2C1=O)OC1CCCC1 (stereo partly drawn) | binding | – | competition with immobilised ligand | 1 µM | remaining binding | 85%
COc1cc(/C=C/C(=O)CC(=O)/C=C/c2ccc(O)c(OC)c2)ccc1O | enzyme activity | inhibitor | – | 1 µM | activity vs control | 70%
O=C1Nc2ccc(Cl)cc2C1=Cc1cc(Cl)c(O)c(Cl)c1 | cell-free assay | – | – | 0.5 µM | remaining signal | 93.9%
